The text below walks through data of ChEMBL document CHEMBL1124149 (1988).

In brackets after ≈: the same amount, converted by molar mass.

The test system of this assay is Vaccinia virus. As to the kind of experiment: In vitro minimum inhibitory concentration to inhibit VV-induced cytopathogenicity in PRK cells by 50%. The class given is functional. The following applies: Orthopoxvirus vaccinia. An outline of the steps: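 Antiviral read-out was virus-induced cytopathogenicity in primary rabbit kidney (PRK) cell cultures. The value is the compound concentration needed to reduce cytopathogenicity by 50%.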
(Damage to the host cells serves as the signal in cytopathic effect assays.)

Compound `CNc1nc(O)c2ncn(COCCO)c2n1` returned an MIC above 400 µg/mL.

On to `Cc1cn2c([O-])c3c(nc2n1)[n+](COCCO)cn3C`, for which the MIC was above 400 µg/mL. In turn, `Cn1c[n+](COCCO)c2nc(N)nc([O-])c21.O=S(=O)(O)O` had an MIC above 400 µg/mL. With `Cc1cn2c(=O)c3ncn(COCCO)c3nc2n1C`, the MIC is above 400 µg/mL. Compound `Cn1c(N)nc2c(ncn2COCCO)c1=O` returned an MIC above 400 µg/mL.

On to `Cc1cn2c(O)c3ncn(COCCO)c3nc2n1`, for which the MIC is above 400 µg/mL.

The compound `Nc1nc2c(ncn2COCCO)c(=O)[nH]1` [ACYCLOVIR] gave an MIC of 150 µg/mL (≈ 666 µM).
